Source: ChEMBL document CHEMBL1122501, “Potential antiatherosclerotic agents. 2. (Aralkylamino)- and (alkylamino) benzoic acid analogues of cetaben” (1983)
Values joined by “and” are separate entries in the source; they are usually repeats but may differ in a detail not shown here. Identical values can stand only once. Blank lines part the entries; values can stand above or below the compound they belong to.

Tests used:
Rattus norvegicus [1] = assay: In vivo Triglyceride lowering activity at dose as 0.025 % of the diet; format: functional
How it was run: (§1)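 Male CFE or CD-1 Sprague-Dawley rats, 140-150 g; 8 per control group, 4 per test group. Compound mixed into ground chow (w/w) via MeOH-CHCl3 (1:3) solution, solvent evaporated; controls got solvent-treated chow. Fed ad libitum 5 days, food intake monitored, killed fed and bled. Serum sterols and triglycerides by adapted autoanalyzer methods; mean percent of control, Student's t test.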

Rattus norvegicus [2] = assay: In vivo Sterol lowering activity at dose as 0.025 % of the diet; format: functional; how it was run: as §1
Rattus norvegicus [3] = assay: In vivo Sterol lowering activity at dose as 0.05 % of the diet; format: functional; how it was run: as §1
Rattus norvegicus [4] = assay: In vivo sterol lowering activity dosed at 0.10 % of the diet; format: functional; how it was run: as §1
Rattus norvegicus [5] = assay: In vivo triglyceride lowering activity dosed at 0.05 % of the diet; format: functional; how it was run: as §1
Rattus norvegicus [6] = assay: In vivo triglyceride lowering activity dosed at 0.10 % of the diet; format: functional; how it was run: as §1
Rattus norvegicus [7] = assay: In vivo triglyceride lowering activity, dosed at 0.03 % of the diet; format: functional; how it was run: as §1
Rattus norvegicus [8] = assay: In vivo Triglyceride lowering activity at dose as 0.01 % of the diet; format: functional; how it was run: as §1
Rattus norvegicus [9] = assay: In vivo Sterol lowering activity at dose as 0.10 % of the diet.; format: functional; how it was run: as §1
Rattus norvegicus [10] = assay: In vivo triglyceride lowering activity, dosed at 0.10 % of the diet.; format: functional; how it was run: as §1
[11] = molecular target: T1, Sterol O-acyltransferase 1 (Rattus norvegicus) (UniProt O70536); assay: In vitro inhibitory activity against acyl coenzyme A:cholesterol acyltransferase (ACAT); set-up: concentration or dose not given beside the values; conditions: concentration not given here
T1 sequence (whole entry): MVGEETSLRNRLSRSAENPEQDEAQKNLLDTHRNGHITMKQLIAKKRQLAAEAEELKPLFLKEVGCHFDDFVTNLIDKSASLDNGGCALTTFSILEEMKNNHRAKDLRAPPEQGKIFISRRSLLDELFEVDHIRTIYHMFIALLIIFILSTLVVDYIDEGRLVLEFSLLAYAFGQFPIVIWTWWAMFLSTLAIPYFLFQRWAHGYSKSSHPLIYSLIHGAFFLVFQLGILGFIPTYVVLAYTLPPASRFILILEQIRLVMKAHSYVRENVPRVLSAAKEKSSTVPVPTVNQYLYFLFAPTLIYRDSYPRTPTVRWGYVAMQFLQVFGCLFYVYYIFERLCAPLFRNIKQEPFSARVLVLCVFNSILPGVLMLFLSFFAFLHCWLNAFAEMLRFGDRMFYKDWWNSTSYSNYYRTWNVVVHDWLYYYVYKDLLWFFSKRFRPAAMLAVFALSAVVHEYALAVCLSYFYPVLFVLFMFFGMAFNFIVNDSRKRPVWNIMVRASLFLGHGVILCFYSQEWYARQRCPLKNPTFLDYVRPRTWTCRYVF
How it was run: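 ACAT enzyme from rat adrenal homogenate in 0.2 M KH2PO4 buffer pH 7.4, 1000g 15 min 5 °C supernatant (microsomal fraction). Supernatant + BSA (50 mg/mL) + compound at final 5.2 μg/mL + buffer preincubated 10 min 37 °C; [14C]oleoyl-CoA (0.4 μCi) added, 30 min 37 °C. Lipids extracted, TLC; cholesteryl ester zone counted. Mean % inhibition vs no-compound control; Student's t test.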

Rattus norvegicus [12] = assay: In vivo Triglyceride lowering activity at dose as 0.03 % of the diet.; format: functional; how it was run: as §1
Rattus norvegicus [13] = assay: In vivo Sterol lowering activity at dose as 0.03 % of the diet.; format: functional; how it was run: as §1
Rattus norvegicus [14] = assay: In vivo triglyceride lowering activity, dosed at 0.01 % of the diet.; format: functional; how it was run: as §1
Rattus norvegicus [15] = assay: In vivo Sterol lowering activity at dose as 0.01 % of the diet.; format: functional; how it was run: as §1
Rattus norvegicus [16] = assay: In vivo Sterol lowering activity at dose as 0.03 % of the diet; format: functional; how it was run: as §1

SMILES: CCCCCCCCCCCCCNc1ccc(C(=O)O)cc1
- Diet (Rattus norvegicus [1]): <54%
- Diet (Rattus norvegicus [2]): 95%
- Diet (Rattus norvegicus [3]): <87%
- serum sterol, percent of control (Rattus norvegicus [4]): <84%
- Diet (Rattus norvegicus [5]): <36%
- serum triglycerides, percent of control (Rattus norvegicus [6]): <60%

SMILES: CCCCCCCCCC/C=C/CCCNc1ccc(C(=O)O)cc1
- Diet (Rattus norvegicus [1]): 86%
- Diet (Rattus norvegicus [2]): <84%
- Diet (Rattus norvegicus [3]): <82%
- serum sterol, percent of control (Rattus norvegicus [4]): <79%
- Diet (Rattus norvegicus [5]): <83%
- serum triglycerides, percent of control (Rattus norvegicus [6]): 83%

SMILES: CCCCCCCCCCCCNc1ccc(C(=O)O)cc1
- serum triglycerides, percent of control (Rattus norvegicus [7]): <40%
- Diet (Rattus norvegicus [2]): <86%
- Diet (Rattus norvegicus [3]): <80%
- serum sterol, percent of control (Rattus norvegicus [4]): <89%
- Diet (Rattus norvegicus [8]): <51%
- serum triglycerides, percent of control (Rattus norvegicus [6]): <32%

SMILES: C=CCCCCCCCC/C=C/CCCNc1ccc(C(=O)O)cc1
- Diet (Rattus norvegicus [1]): <71%
- Diet (Rattus norvegicus [2]): <86%
- Diet (Rattus norvegicus [3]): <81%
- serum sterol, percent of control (Rattus norvegicus [4]): <80%
- Diet (Rattus norvegicus [5]): 79%
- serum triglycerides, percent of control (Rattus norvegicus [6]): 88%

SMILES: CCCCCCCCC/C=C/CCCNc1ccc(C(=O)O)cc1
- Diet (Rattus norvegicus [1]): 85%
- Diet (Rattus norvegicus [2]): <86%
- Diet (Rattus norvegicus [3]): <83%
- serum sterol, percent of control (Rattus norvegicus [4]): <79%
- Diet (Rattus norvegicus [5]): 97%
- serum triglycerides, percent of control (Rattus norvegicus [6]): 75%

SMILES: CCCCCCNc1ccc(C(=O)OCC)cc1
- Diet (Rattus norvegicus [2]): 79%
- Diet (Rattus norvegicus [3]): 80%
- serum sterol, percent of control (Rattus norvegicus [9]): 87%
- Diet (Rattus norvegicus [5]): 76% and 73%
- Diet (Rattus norvegicus [10]): 86%

SMILES: O=C([O-])c1ccc(NCc2ccc(Cl)cc2)cc1.[Na+]
- serum triglycerides, percent of control (Rattus norvegicus [7]): 61%
- serum sterol, percent of control (Rattus norvegicus [9]): 83%
- Diet (Rattus norvegicus [14]): 70%
- serum triglycerides, percent of control (Rattus norvegicus [6]): 67%
- serum sterol, percent of control (Rattus norvegicus [15]): 91%
- Diet (Rattus norvegicus [16]): 90%

SMILES: Cc1ccc(CCC(=O)Nc2ccc(C(=O)O)cc2)cc1
- inhibition [11]: 0%
- Diet (Rattus norvegicus [12]): 97%
- serum sterol, percent of control (Rattus norvegicus [9]): 91%
- Diet (Rattus norvegicus [14]): 75%
- Diet (Rattus norvegicus [10]): 70%
- serum sterol, percent of control (Rattus norvegicus [15]): 94%
- Diet (Rattus norvegicus [16]): 83%

SMILES: CCOC(=O)c1ccc(NCCCc2ccc([N+](=O)[O-])cc2)cc1
- inhibition [11]: 19%
- Diet (Rattus norvegicus [12]): 84%
- serum sterol, percent of control (Rattus norvegicus [4]): 85%
- Diet (Rattus norvegicus [14]): 81%
- Diet (Rattus norvegicus [10]): 73%
- serum sterol, percent of control (Rattus norvegicus [15]): 85%
- Diet (Rattus norvegicus [16]): 81%

SMILES: O=C(OCC(O)CO)c1ccc(NCCCc2ccc(Cl)cc2)cc1 (configuration not stated)
- inhibition [11]: 17%
- Diet (Rattus norvegicus [12]): 63%
- serum sterol, percent of control (Rattus norvegicus [4]): 81%
- Diet (Rattus norvegicus [14]): 78%
- serum triglycerides, percent of control (Rattus norvegicus [6]): 57%
- serum sterol, percent of control (Rattus norvegicus [15]): 97%
- Diet (Rattus norvegicus [16]): 88%

SMILES: CCOC(=O)c1ccc(NC(=O)CCCCC(=O)c2ccc(Cl)cc2)cc1
- inhibition [11]: 37%
- Diet (Rattus norvegicus [12]): 131%
- serum sterol level, percent of control (Rattus norvegicus [13]): 88%
- serum sterol, percent of control (Rattus norvegicus [9]): 90%
- Diet (Rattus norvegicus [14]): 110%
- Diet (Rattus norvegicus [10]): 96%
- serum sterol, percent of control (Rattus norvegicus [15]): 90%

SMILES: CCOC(=O)c1ccc(NCCCc2cccc(Br)c2)cc1
- inhibition [11]: 50%
- serum triglycerides, percent of control (Rattus norvegicus [7]): 60%
- serum sterol, percent of control (Rattus norvegicus [9]): 94%
- Diet (Rattus norvegicus [14]): 74%
- Diet (Rattus norvegicus [10]): 63%
- serum sterol, percent of control (Rattus norvegicus [15]): 84%
- Diet (Rattus norvegicus [16]): 84%

SMILES: O=C(CCCCCc1ccc(Cl)cc1)Nc1ccc(C(=O)O)cc1
- inhibition [11]: 18%
- Diet (Rattus norvegicus [12]): 104%
- serum sterol level, percent of control (Rattus norvegicus [13]): 93%
- serum sterol, percent of control (Rattus norvegicus [9]): 99%
- Diet (Rattus norvegicus [14]): 96%
- Diet (Rattus norvegicus [10]): 90%
- serum sterol, percent of control (Rattus norvegicus [15]): 86%

SMILES: CCOC(=O)c1ccc(NC(=O)CCc2ccc(C)cc2)cc1
- inhibition [11]: 25%
- Diet (Rattus norvegicus [12]): 64%
- serum sterol level, percent of control (Rattus norvegicus [13]): 99%
- serum sterol, percent of control (Rattus norvegicus [9]): 88%
- Diet (Rattus norvegicus [14]): 73%
- Diet (Rattus norvegicus [10]): 69%
- serum sterol, percent of control (Rattus norvegicus [15]): 97%

SMILES: O=C(O)c1ccc(NCc2ccc(Cl)cc2)cc1
- Diet (Rattus norvegicus [12]): 72%
- serum sterol, percent of control (Rattus norvegicus [4]): 71%
- Diet (Rattus norvegicus [14]): 98%
- serum triglycerides, percent of control (Rattus norvegicus [6]): 52%
- serum sterol, percent of control (Rattus norvegicus [15]): 89%
- Diet (Rattus norvegicus [16]): 80%

The next lines start with results.

- inhibition [11]: 18%
SMILES: O=C(O)c1ccc(NCCCc2ccc([N+](=O)[O-])cc2)cc1
- Diet (Rattus norvegicus [12]): 75%
- serum sterol level, percent of control (Rattus norvegicus [13]): 91%
- serum sterol, percent of control (Rattus norvegicus [9]): 96%
- Diet (Rattus norvegicus [14]): 78%
- Diet (Rattus norvegicus [10]): 83%
- serum sterol, percent of control (Rattus norvegicus [15]): 98%

- inhibition [11]: 54%
SMILES: CCOC(=O)c1ccc(NCCCc2ccc(Cl)cc2)cc1C(=O)OCC
- Diet (Rattus norvegicus [12]): 91%
- serum sterol level, percent of control (Rattus norvegicus [13]): 99%
- serum sterol, percent of control (Rattus norvegicus [9]): 96%
- Diet (Rattus norvegicus [14]): 93%
- Diet (Rattus norvegicus [10]): 80%
- serum sterol, percent of control (Rattus norvegicus [15]): 95%

- inhibition [11]: < 51%
SMILES: CCCCCCCCC/C=C/CCCNc1ccc(C(=O)OCC)cc1
- serum triglycerides, percent of control (Rattus norvegicus [7]): 75%
- Diet (Rattus norvegicus [2]): <88%
- Diet (Rattus norvegicus [3]): <85%
- serum sterol, percent of control (Rattus norvegicus [4]): <83%
- Diet (Rattus norvegicus [8]): 78%
- serum triglycerides, percent of control (Rattus norvegicus [6]): 79%

- inhibition [11]: 33%
SMILES: O=C(CCc1ccc(Cl)cc1)Nc1ccc(C(=O)O)cc1
- Diet (Rattus norvegicus [12]): 115%
- serum sterol level, percent of control (Rattus norvegicus [13]): 104%
- serum sterol, percent of control (Rattus norvegicus [9]): 96%
- Diet (Rattus norvegicus [14]): 100%
- Diet (Rattus norvegicus [10]): 100%
- serum sterol, percent of control (Rattus norvegicus [15]): 104%

- inhibition [11]: 37%
SMILES: CCOC(=O)c1ccc(NCCCc2ccccc2F)cc1
- Diet (Rattus norvegicus [12]): 116%
- serum sterol level, percent of control (Rattus norvegicus [13]): 100%
- serum sterol, percent of control (Rattus norvegicus [9]): 97%
- Diet (Rattus norvegicus [14]): 106%
- Diet (Rattus norvegicus [10]): 92%
- serum sterol, percent of control (Rattus norvegicus [15]): 104%

- inhibition [11]: 16%
SMILES: O=C(O)c1ccc(NCCCc2ccc(F)cc2)cc1
- Diet (Rattus norvegicus [12]): 90%
- serum sterol, percent of control (Rattus norvegicus [9]): 82%
- Diet (Rattus norvegicus [14]): 94%
- serum triglycerides, percent of control (Rattus norvegicus [6]): 61%
- serum sterol, percent of control (Rattus norvegicus [15]): 83%
- Diet (Rattus norvegicus [16]): 82%

- inhibition [11]: 9%
SMILES: CCOC(=O)c1ccc(NCCCc2ccccc2[N+](=O)[O-])cc1
- Diet (Rattus norvegicus [12]): 83%
- serum sterol level, percent of control (Rattus norvegicus [13]): 96%
- serum sterol, percent of control (Rattus norvegicus [9]): 89%
- Diet (Rattus norvegicus [8]): 70%
- Diet (Rattus norvegicus [10]): 68%
- serum sterol, percent of control (Rattus norvegicus [15]): 93%

- inhibition [11]: 31%
SMILES: O=C(O)c1ccc(NCCCCCCc2cccs2)cc1
- serum triglycerides, percent of control (Rattus norvegicus [7]): 63%
- serum sterol, percent of control (Rattus norvegicus [4]): 76%
- Diet (Rattus norvegicus [8]): 58%
- serum triglycerides, percent of control (Rattus norvegicus [6]): 57%
- serum sterol, percent of control (Rattus norvegicus [15]): 90%
- Diet (Rattus norvegicus [16]): 83%
